Assay results from ChEMBL document CHEMBL1150584, “Antifungal stilbenoids from Stemona collinsae” (J Nat Prod, 2002).
Values after ≈ are worked out from the molar mass of the structure shown. Active and inactive are the calls of the source. No cut-off for these calls is given here.

How the values were obtained:
Cladosporium herbarum [1] = assay: Growth inhibition of Cladosporium herbarum VIAM MA1511 at 10 ug by bioautography test; assay type: functional, organism-based
Pyricularia grisea = assay: Inhibition of germ tube formation in Pyricularia grisea VIAM MA1628 after 16 hrs by microdilution technique; assay type: functional, organism-based
How it was run: (§1)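 Germ tube inhibition by 2-fold serial microdilution in 4% malt extract broth. Compound stock of 2 mg in 250 µL acetone plus 4.75 mL malt extract with 0.2% Tween 80; negative control was stock without compound. Spores added at 10⁴ CFU/mL, incubated 16 h at room temperature, stopped with lactophenol blue. Mycelial size taken as pixel counts from images of 10 germinated conidia per well. Probit-log estimates over 200–0.1 µg/mL; MIC = lowest concentration with no germination.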

Alternaria citri = assay: Inhibition of germ tube formation in Alternaria citri VIAM MA1627 after 16 hrs by microdilution technique; assay type: functional, organism-based
How it was run: (§2)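 Stock (2 mg in 250 µL acetone plus 4.75 mL 4% malt extract, emulsified with 0.2% Tween 80) serially 2-fold microdiluted in 4% malt extract broth. Conidia were added at 10⁴ CFU/mL, then incubated 16 h at room temperature and stopped with lactophenol blue. Mycelial size was taken as pixel counts from images of 10 germinated conidia per well. Probit-log estimates covered 200–0.1 µg/mL. Controls were vehicle stock and benomyl.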

Cladosporium herbarum [2] = assay: Inhibition of germ tube formation in Cladosporium herbarum VIAM MA1511 after 16 hrs by microdilution technique; assay type: functional, organism-based; how it was run: as §2
Fusarium avenaceum [3] = assay: Inhibition of germ tube formation in Fusarium avenaceum VIAM MA1512 after 16 hrs by microdilution technique; assay type: functional, organism-based; how it was run: as §2
Botrytis cinerea [4] = assay: Inhibition of germ tube formation in Botrytis cinerea VIAM MA2725 after 16 hrs by microdilution technique; assay type: functional, organism-based; how it was run: as §2
Botrytis cinerea [5] = assay: Inhibition of germ tube formation in Botrytis cinerea VIAM MA2725 at 1.6 to 200 ug/ml after 16 hrs by microdilution technique; assay type: functional; how it was run: as §2
Cladosporium herbarum [6] = assay: Inhibition of germ tube formation in Cladosporium herbarum VIAM MA1511 at 0.4 to 200 ug/ml after 16 hrs by microdilution technique; assay type: functional; how it was run: as §1
Botrytis cinerea [7] = assay: Inhibition of germ tube formation in Botrytis cinerea VIAM MA2725 at 0.4 to 200 ug/ml after 16 hrs by microdilution technique; assay type: functional; how it was run: as §1
Fusarium avenaceum [8] = assay: Inhibition of germ tube formation in Fusarium avenaceum VIAM MA1512 at 1.6 to 200 ug/ml after 16 hrs by microdilution technique; assay type: functional; how it was run: as §2

Row | SMILES | Activity (Cladosporium herbarum [1]) | EC50 (Pyricularia grisea) | EC90 (Pyricularia grisea) | MIC (Pyricularia grisea) | EC50 (Alternaria citri) | EC90 (Alternaria citri) | MIC (Alternaria citri) | EC50 (Cladosporium herbarum [2]) | EC90 (Cladosporium herbarum [2]) | MIC (Cladosporium herbarum [2]) | EC50 (Fusarium avenaceum [3]) | EC90 (Fusarium avenaceum [3]) | MIC (Fusarium avenaceum [3]) | MIC (Botrytis cinerea [4]) | inhibition (INH) (Botrytis cinerea [5]) | inhibition (INH) (Cladosporium herbarum [6]) | inhibition (INH) (Botrytis cinerea [7]) | inhibition (INH) (Fusarium avenaceum [8]) | EC50 (Botrytis cinerea [4]) | EC90 (Botrytis cinerea [4])
1 | Oc1cc(O)cc(/C=C/c2ccccc2)c1 | Active |  |  |  |  |  |  |  |  |  |  |  |  |  |  |  |  |  |  | 
2 | COc1ccccc1CCc1cc(O)cc(O)c1 [STILBOSTEMIN A] | Active | 46 µg/mL (≈ 188 µM) | > 200 µg/mL | > 200 µg/mL | 70 µg/mL (≈ 287 µM) | > 200 µg/mL | > 200 µg/mL | > 200 µg/mL | > 200 µg/mL | > 200 µg/mL | > 200 µg/mL | > 200 µg/mL | > 200 µg/mL | > 200 µg/mL | 30% |  |  |  |  | 
3 | CCCCNC(=O)n1c(NC(=O)OC)nc2ccccc21 [BENOMYL] |  |  | 84 µg/mL (≈ 289 µM) | 200 µg/mL (≈ 689 µM) | > 200 µg/mL | > 200 µg/mL | > 200 µg/mL |  |  | > 200 µg/mL | 0.02 µg/mL (≈ 0.0689 µM) | > 200 µg/mL | 100 µg/mL (≈ 344 µM) | > 200 µg/mL |  | 85% | 85% |  |  | 
4 | COc1cc(O)c(C)c(-c2cc3c(O)cccc3o2)c1 | Active |  |  |  |  |  |  |  |  |  |  |  |  |  |  |  |  |  |  | 
5 | COc1c(C)c(O)c(C)c(-c2cc3c(O)cccc3o2)c1C [STEMOFURAN F] | Active |  |  |  | 10 µg/mL (≈ 33.5 µM) | > 200 µg/mL | > 200 µg/mL | 79 µg/mL (≈ 265 µM) | > 200 µg/mL | > 200 µg/mL |  |  | > 200 µg/mL | > 200 µg/mL | 30% |  |  | 30% |  | 
6 | COc1cc(-c2cc3c(O)c(C)ccc3o2)c(C)c(O)c1C [STEMOFURAN G] |  |  |  |  | 14 µg/mL (≈ 46.9 µM) | > 200 µg/mL | > 200 µg/mL | > 200 µg/mL | > 200 µg/mL | > 200 µg/mL |  |  | > 200 µg/mL | > 200 µg/mL | 30% |  |  | 30% |  | 
7 | COc1cc(O)cc(CCc2cccc(O)c2OC)c1 | Active |  |  |  |  |  |  |  |  |  |  |  |  |  |  |  |  |  |  | 
8 | COc1cc(-c2cc3c(O)cccc3o2)c(C)c(OC)c1C [STEMOFURAN J] |  | 0.9 µg/mL (≈ 3.02 µM) | 8.5 µg/mL (≈ 28.5 µM) | 25 µg/mL (≈ 83.8 µM) | 50 µg/mL (≈ 168 µM) | > 200 µg/mL | > 200 µg/mL | 34 µg/mL (≈ 114 µM) | > 200 µg/mL | > 200 µg/mL | 32 µg/mL (≈ 107 µM) | > 200 µg/mL | > 200 µg/mL | > 200 µg/mL |  |  |  |  | 50 µg/mL (≈ 168 µM) | > 200 µg/mL
9 | COc1cc(O)cc(-c2cc3c(O)cccc3o2)c1 [STEMOFURAN B] | Active | 1.4 µg/mL (≈ 5.46 µM) | 52 µg/mL (≈ 203 µM) | 50 µg/mL (≈ 195 µM) | 5 µg/mL (≈ 19.5 µM) | 128 µg/mL (≈ 499 µM) | 200 µg/mL (≈ 780 µM) | 183 µg/mL (≈ 714 µM) | > 200 µg/mL | > 200 µg/mL | 10 µg/mL (≈ 39 µM) | > 200 µg/mL | > 200 µg/mL | > 200 µg/mL |  |  |  |  | 8 µg/mL (≈ 31.2 µM) | > 200 µg/mL
10 | Cc1c(O)cc(/C=C/c2ccccc2)cc1O | Active |  |  |  |  |  |  |  |  |  |  |  |  |  |  |  |  |  |  | 
11 | COc1ccccc1CCc1cc(O)c(C)c(O)c1 [STILBOSTEMIN D] | Active | 3 µg/mL (≈ 11.6 µM) | 152 µg/mL (≈ 588 µM) | 100 µg/mL (≈ 387 µM) | 19 µg/mL (≈ 73.6 µM) | > 200 µg/mL | > 200 µg/mL | 17 µg/mL (≈ 65.8 µM) | > 200 µg/mL | > 200 µg/mL | 57 µg/mL (≈ 221 µM) | > 200 µg/mL | > 200 µg/mL | > 200 µg/mL |  |  |  |  | 11 µg/mL (≈ 42.6 µM) | > 200 µg/mL
12 | Cc1c(O)cc(-c2cc3ccccc3o2)cc1O [STEMOFURAN C] | Active | 3.2 µg/mL (≈ 13.3 µM) | 30 µg/mL (≈ 125 µM) | 50 µg/mL (≈ 208 µM) | 7 µg/mL (≈ 29.1 µM) | 528 µg/mL (≈ 2200 µM) | > 200 µg/mL | 8 µg/mL (≈ 33.3 µM) | > 200 µg/mL | > 200 µg/mL | 21 µg/mL (≈ 87.4 µM) | > 200 µg/mL | > 200 µg/mL | > 200 µg/mL |  |  |  |  | 29 µg/mL (≈ 121 µM) | > 200 µg/mL
13 | COc1cc(O)c(C)c(CCc2cccc(O)c2OC)c1 | Active |  |  |  |  |  |  |  |  |  |  |  |  |  |  |  |  |  |  | 
14 | Cc1c(O)cc(CCc2ccccc2)cc1O [STILBOSTEMIN B] | Active | 3 µg/mL (≈ 13.1 µM) | 371 µg/mL (≈ 1630 µM) | 100 µg/mL (≈ 438 µM) | 5 µg/mL (≈ 21.9 µM) | > 200 µg/mL | 200 µg/mL (≈ 876 µM) | 15 µg/mL (≈ 65.7 µM) | > 200 µg/mL | > 200 µg/mL | 16 µg/mL (≈ 70.1 µM) | > 200 µg/mL | > 200 µg/mL | > 200 µg/mL |  |  |  |  | 10 µg/mL (≈ 43.8 µM) | > 200 µg/mL
15 | Oc1cc(O)cc(-c2cc3ccccc3o2)c1 | Active |  |  |  |  |  |  |  |  |  |  |  |  |  |  |  |  |  |  | 
16 | COc1cc(-c2cc3c(O)cccc3o2)c(C)c(O)c1C [STEMOFURAN E] | Active |  |  |  | 5 µg/mL (≈ 17.6 µM) | > 200 µg/mL | > 200 µg/mL | 0.8 µg/mL (≈ 2.81 µM) | > 200 µg/mL | > 200 µg/mL | 18 µg/mL (≈ 63.3 µM) | > 200 µg/mL | > 200 µg/mL | > 200 µg/mL |  |  |  |  | 26 µg/mL (≈ 91.4 µM) | > 200 µg/mL
17 | Cc1c(O)cc(CCc2ccccc2O)cc1O | Active |  |  |  |  |  |  |  |  |  |  |  |  |  |  |  |  |  |  | 
